Results as given in ChEMBL document CHEMBL5653631, “A Potent and Selective ULK1 Inhibitor Suppresses Autophagy and Sensitizes Cancer Cells to Nutrient Stress” (iScience, 2018).

Assays:
[1] = target: Myosin light chain kinase, smooth muscle (Homo sapiens) (UniProt Q15746); assay: Inhibition of human recombinant smMLCK at 40 nM in presence of ATP by radiometric assay relative to control
[2] = target: T1, Mitogen-activated protein kinase kinase kinase 3 (Homo sapiens) (UniProt Q99759); assay: Inhibition of human recombinant MAP3K3 at 40 nM related to control ULK1
T1 sequence (whole entry): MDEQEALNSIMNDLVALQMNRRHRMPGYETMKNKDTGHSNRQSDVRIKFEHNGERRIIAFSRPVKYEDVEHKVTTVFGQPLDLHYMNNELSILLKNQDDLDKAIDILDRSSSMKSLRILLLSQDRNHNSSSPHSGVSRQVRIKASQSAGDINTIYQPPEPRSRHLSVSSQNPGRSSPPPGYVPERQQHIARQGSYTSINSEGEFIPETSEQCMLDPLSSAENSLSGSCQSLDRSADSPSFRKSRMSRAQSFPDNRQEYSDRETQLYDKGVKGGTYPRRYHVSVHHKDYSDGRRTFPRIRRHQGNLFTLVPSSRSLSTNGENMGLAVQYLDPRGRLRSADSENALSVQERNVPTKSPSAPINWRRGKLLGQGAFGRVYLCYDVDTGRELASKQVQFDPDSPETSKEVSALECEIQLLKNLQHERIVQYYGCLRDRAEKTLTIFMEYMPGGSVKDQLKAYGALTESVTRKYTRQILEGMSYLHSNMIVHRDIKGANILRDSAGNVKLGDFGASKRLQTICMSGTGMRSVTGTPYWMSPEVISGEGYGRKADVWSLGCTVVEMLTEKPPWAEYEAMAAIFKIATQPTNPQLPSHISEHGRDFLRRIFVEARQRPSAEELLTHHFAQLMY

[3] = target: Epithelial discoidin domain-containing receptor 1 (Homo sapiens) (UniProt Q08345); assay: Inhibition of human recombinant DDR1 at 40 nM in presence of ATP by radiometric assay relative to control
[4] = target: T2, Testis-specific serine/threonine-protein kinase 4 (Homo sapiens) (UniProt Q6SA08); assay: Inhibition of human recombinant TSSK4 at 40 nM in presence of ATP by radiometric assay relative to control
T2 sequence (whole entry): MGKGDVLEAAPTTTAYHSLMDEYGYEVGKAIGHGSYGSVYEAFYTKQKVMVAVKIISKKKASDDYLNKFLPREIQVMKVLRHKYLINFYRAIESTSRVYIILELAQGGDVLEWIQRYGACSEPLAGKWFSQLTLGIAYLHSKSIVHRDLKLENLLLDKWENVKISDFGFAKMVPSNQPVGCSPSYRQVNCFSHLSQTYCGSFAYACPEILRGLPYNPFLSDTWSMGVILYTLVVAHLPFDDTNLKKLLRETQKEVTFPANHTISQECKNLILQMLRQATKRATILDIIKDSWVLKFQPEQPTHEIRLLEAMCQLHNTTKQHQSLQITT

[5] = target: eIF-2-alpha kinase GCN2 (Homo sapiens) (UniProt Q9P2K8); assay: Inhibition of human recombinant GCN2 at 500 nM in presence of ATP by radiometric assay relative to control
[6] = target: Fibroblast growth factor receptor 4 (Homo sapiens) (UniProt P22455); assay: Inhibition of human recombinant FGFR4 at 500 nM related to control ULK1
Homo sapiens = species: Homo sapiens; assay: Inhibition of human recombinant ABL at 500 nM in presence of ATP by radiometric assay relative to control
Procedure, shortened: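 Panel of 327 recombinant human kinases in radiometric activity assays, each screened in duplicate at a single inhibitor concentration; percent activity remaining relative to vehicle control, percent inhibition taken as 100 minus activity remaining.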

[7] = target: Mitogen-activated protein kinase 1 (Homo sapiens) (UniProt P28482); assay: Inhibition of human recombinant Erk2 at 15 nM related to control ULK1
[8] = target: Serine/threonine-protein kinase 35 (Homo sapiens) (UniProt Q8TDR2); assay: Inhibition of human recombinant CLIK1 at 15 nM in presence of ATP by radiometric assay relative to control
[9] = target: Dual specificity protein kinase CLK2 (Homo sapiens) (UniProt P49760); assay: Inhibition of human recombinant CLK2 at 15 nM related to control ULK1
[10] = target: Ribosomal protein S6 kinase alpha-3 (Homo sapiens) (UniProt P51812); assay: Inhibition of human recombinant RSK2 at 15 nM in presence of ATP by radiometric assay relative to control
[11] = target: Tyrosine-protein kinase BTK (Homo sapiens) (UniProt Q06187); assay: Inhibition of human recombinant BTK at 15 nM related to control ULK1
[12] = target: T3, Serine/threonine-protein kinase Nek11 (Homo sapiens) (UniProt Q8NG66); assay: Inhibition of human recombinant NEK11 at 15 nM related to control ULK1
T3 sequence (whole entry): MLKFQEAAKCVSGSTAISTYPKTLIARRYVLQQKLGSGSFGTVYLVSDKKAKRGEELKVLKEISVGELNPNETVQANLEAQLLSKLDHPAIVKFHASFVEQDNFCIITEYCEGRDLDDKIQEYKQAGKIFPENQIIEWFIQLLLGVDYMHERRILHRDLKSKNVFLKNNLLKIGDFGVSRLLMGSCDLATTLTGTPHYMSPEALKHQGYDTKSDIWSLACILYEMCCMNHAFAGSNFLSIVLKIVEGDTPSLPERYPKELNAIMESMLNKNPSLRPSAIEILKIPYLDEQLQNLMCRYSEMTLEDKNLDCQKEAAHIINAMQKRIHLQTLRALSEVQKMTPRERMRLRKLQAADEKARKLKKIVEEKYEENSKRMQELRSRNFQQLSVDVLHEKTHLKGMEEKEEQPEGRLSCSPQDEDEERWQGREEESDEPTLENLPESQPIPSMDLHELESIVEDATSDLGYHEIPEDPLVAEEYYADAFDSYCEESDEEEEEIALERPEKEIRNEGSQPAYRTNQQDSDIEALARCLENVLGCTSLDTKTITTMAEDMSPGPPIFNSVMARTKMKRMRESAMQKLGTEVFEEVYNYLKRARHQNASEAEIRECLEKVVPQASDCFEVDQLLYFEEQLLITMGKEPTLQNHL

Chain of eIF-2-alpha kinase GCN2 (Homo sapiens) (Q9P2K8 whole entry): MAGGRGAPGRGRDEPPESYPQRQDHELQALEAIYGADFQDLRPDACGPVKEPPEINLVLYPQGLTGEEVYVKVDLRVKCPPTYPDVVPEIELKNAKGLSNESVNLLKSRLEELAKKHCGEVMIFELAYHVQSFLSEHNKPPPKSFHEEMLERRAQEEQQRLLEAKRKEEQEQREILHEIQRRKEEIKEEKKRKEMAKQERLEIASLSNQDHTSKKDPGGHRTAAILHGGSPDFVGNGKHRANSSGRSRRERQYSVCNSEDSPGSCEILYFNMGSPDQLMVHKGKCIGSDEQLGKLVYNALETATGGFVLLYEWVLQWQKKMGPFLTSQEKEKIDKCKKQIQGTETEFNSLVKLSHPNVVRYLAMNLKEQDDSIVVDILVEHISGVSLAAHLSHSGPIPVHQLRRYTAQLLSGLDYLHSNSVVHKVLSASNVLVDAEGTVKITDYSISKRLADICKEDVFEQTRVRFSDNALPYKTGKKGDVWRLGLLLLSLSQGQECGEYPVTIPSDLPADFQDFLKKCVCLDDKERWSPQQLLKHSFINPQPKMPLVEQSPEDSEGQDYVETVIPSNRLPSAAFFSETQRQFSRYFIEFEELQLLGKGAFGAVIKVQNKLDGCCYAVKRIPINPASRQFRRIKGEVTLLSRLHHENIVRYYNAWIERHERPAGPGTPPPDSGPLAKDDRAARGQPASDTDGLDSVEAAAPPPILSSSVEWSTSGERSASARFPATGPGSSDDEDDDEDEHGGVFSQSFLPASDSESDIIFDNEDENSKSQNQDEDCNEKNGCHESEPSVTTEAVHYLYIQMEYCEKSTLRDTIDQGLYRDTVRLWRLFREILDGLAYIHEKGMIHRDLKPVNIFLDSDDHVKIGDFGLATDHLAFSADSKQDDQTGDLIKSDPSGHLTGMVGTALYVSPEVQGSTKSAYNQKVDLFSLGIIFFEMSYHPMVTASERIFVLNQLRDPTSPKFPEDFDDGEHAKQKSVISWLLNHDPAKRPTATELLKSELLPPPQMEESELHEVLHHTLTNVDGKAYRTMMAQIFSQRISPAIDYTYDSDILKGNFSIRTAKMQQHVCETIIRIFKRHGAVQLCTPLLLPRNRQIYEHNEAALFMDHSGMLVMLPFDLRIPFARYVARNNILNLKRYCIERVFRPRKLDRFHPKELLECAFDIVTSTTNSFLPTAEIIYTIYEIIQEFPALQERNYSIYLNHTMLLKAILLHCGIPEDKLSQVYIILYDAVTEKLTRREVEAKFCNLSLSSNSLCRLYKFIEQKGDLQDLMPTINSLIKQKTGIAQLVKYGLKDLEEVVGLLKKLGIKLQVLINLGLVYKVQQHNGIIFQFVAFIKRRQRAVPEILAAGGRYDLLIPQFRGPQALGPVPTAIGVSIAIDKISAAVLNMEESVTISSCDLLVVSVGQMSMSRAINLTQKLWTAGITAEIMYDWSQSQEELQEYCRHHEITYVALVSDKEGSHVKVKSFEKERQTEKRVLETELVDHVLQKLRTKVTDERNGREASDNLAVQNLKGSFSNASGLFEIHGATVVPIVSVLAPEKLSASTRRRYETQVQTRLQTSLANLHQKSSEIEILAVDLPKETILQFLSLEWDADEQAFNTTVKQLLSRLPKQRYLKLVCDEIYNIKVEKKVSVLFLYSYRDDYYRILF
Chain of Dual specificity protein kinase CLK2 (Homo sapiens) (P49760 whole entry, looked up): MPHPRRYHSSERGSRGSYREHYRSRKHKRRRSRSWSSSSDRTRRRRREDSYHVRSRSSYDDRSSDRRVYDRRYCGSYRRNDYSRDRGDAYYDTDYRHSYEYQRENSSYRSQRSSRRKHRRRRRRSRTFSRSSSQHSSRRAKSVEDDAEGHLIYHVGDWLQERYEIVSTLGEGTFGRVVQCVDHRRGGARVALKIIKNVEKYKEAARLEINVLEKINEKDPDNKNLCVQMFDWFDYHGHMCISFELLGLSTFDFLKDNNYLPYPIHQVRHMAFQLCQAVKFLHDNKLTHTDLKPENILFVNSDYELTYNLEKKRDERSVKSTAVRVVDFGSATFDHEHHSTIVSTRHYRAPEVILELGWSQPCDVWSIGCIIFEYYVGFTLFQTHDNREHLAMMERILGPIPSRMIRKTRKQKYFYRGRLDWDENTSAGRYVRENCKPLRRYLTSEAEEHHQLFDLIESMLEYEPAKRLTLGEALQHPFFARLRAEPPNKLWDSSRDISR
Chain of Fibroblast growth factor receptor 4 (Homo sapiens) (P22455 22-802 limits assumed): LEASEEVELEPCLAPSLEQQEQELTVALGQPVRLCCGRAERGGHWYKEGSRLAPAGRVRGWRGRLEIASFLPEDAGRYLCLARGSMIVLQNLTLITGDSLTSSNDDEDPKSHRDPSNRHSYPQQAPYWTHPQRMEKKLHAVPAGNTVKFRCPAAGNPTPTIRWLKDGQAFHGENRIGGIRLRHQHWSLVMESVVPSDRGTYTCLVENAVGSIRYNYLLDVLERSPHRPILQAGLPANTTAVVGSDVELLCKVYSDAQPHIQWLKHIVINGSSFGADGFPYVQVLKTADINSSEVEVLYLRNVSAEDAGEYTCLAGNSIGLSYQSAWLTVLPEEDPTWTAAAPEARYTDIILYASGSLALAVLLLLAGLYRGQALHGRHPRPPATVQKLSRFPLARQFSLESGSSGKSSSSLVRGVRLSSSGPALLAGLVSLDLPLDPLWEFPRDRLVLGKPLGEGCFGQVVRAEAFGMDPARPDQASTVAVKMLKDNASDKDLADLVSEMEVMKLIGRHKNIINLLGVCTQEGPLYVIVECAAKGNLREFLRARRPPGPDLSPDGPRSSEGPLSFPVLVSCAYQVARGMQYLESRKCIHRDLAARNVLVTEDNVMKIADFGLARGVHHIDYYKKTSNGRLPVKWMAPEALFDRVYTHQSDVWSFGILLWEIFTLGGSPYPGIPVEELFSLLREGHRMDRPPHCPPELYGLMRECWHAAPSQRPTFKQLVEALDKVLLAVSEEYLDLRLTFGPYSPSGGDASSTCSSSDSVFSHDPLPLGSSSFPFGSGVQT
Chain of Mitogen-activated protein kinase 1 (Homo sapiens) (P28482 whole entry): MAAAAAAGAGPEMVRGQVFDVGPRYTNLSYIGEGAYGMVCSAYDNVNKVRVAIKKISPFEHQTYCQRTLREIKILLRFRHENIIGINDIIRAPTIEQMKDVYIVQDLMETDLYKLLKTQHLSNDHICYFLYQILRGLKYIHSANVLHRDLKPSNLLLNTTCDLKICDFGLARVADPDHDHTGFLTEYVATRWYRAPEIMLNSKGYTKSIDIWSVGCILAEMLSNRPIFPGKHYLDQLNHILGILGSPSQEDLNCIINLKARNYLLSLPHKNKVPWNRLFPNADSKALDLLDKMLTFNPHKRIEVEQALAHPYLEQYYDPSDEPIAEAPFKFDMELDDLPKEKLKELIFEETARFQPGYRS
Chain of Ribosomal protein S6 kinase alpha-3 (Homo sapiens) (P51812 whole entry): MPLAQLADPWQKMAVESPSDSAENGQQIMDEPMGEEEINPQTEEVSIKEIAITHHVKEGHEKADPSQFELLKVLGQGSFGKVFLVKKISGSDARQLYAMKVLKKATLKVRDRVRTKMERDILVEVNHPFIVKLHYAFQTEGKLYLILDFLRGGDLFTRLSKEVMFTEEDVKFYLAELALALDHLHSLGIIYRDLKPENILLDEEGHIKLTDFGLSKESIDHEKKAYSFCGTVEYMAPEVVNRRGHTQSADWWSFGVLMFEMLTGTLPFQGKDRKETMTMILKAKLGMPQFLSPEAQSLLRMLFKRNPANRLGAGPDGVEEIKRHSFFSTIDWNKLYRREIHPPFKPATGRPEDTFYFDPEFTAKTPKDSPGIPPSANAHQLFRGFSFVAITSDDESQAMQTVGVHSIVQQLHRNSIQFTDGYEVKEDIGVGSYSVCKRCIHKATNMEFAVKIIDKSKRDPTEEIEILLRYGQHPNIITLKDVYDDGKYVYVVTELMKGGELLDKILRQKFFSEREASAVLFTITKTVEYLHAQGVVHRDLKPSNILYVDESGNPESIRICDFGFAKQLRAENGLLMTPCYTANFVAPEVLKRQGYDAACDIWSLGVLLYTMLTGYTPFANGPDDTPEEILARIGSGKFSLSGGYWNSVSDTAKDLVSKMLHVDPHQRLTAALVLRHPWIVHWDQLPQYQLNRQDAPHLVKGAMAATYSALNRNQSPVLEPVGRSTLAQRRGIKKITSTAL
Chain of Serine/threonine-protein kinase 35 (Homo sapiens) (Q8TDR2 whole entry): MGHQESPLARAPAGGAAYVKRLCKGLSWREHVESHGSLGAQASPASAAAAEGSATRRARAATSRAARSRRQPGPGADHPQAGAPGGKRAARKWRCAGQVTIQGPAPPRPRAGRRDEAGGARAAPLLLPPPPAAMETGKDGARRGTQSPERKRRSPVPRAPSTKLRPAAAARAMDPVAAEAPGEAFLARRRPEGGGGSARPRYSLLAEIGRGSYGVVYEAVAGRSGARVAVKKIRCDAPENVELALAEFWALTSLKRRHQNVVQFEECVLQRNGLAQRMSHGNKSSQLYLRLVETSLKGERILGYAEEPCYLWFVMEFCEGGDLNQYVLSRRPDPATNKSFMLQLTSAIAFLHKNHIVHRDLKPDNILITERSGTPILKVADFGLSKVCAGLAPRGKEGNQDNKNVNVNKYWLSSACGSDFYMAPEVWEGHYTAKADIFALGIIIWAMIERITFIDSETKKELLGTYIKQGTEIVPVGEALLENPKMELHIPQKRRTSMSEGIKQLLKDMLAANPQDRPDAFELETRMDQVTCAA

Q: For `O=C(N[C@@H](C1CC1)C(F)(F)F)c1cc(-c2cnn3cc(-c4ccc(F)cc4)cnc23)cs1`, which inhibition [1] is on record?
A: Its inhibition is 5%.

Q: And the fold change (FC) [2]?
A: Its fold change (FC) is 0.

Q: And the inhibition [3]?
A: The inhibition was 18%.

Q: And the inhibition [4]?
A: The inhibition was 0%.

Q: Which inhibition [5] does the source give for `CNC(=O)c1ccccc1Oc1nc(Nc2cc(OC)c(OC)c(OC)c2)ncc1Br` here?
A: Its inhibition is 2%.

Q: What about the fold change (FC) [6] of the same compound?
A: Its fold change (FC) is 0.14.

Q: And the inhibition (Homo sapiens)?
A: Its inhibition is 14%.

Q: How did the fold change (FC) [7] turn out when `CC(C)[C@H](NC(=O)c1cc(-c2cnn3cc(-c4ccc(OCCN5CCCCC5)cc4)cnc23)cs1)C(F)(F)F` was run?
A: Its fold change (FC) is 0.

Q: What about the inhibition [8] of the same compound?
A: Its inhibition is 9%.

Q: What about the fold change (FC) [9] of the same compound?
A: The fold change (FC) was 0.33.

Q: What about the inhibition [10] of the same compound?
A: The inhibition was 0%.

Q: And the fold change (FC) [11]?
A: The fold change (FC) was 0.

Q: And the fold change (FC) [12]?
A: Its fold change (FC) is 0.
